A selection: hits, their analogues and other compounds. The true share with any hit is near 1.1%.
ERAP1 HTS inh: ERAP1 (human) enzyme inhibition. Q9NZ08. recombinant ERAP1, Leu-AMC fluorescence, 60 min. inhibition, % at 10.7 µM. hit rate 0.15% among 340,000;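 active = mean replicate inhibition of at least 30%, or all replicates individually reaching that 30% level; inactive = mean below 30% and not every replicate reaching it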;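 also: 0% = neutral control wells and 100% = L-leucinethiol positive control wells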
PDI inh: inhibitors of human protein disulfide isomerase. inhibition, % at 10 µM. P07237. PDI insulin aggregation turbidity, A650, 90 min. AID 588391. hit rate 0.052% among 350,000;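 active = mean inhibition across replicates of 30% or more, whatever share of single replicates reach that level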
CAL PDZ FP-1: human CAL PDZ-peptide interaction inhibition; Q9HD26; purified CAL PDZ, TMR-peptide fluorescence polarization, 1 h; inhibition, % at 20 µM; hit rate 0.02% among 330,000; AID 504414;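 active = highest replicate inhibition of at least 40%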;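 also: plate controls were DMSO neutral control wells for no effect and unlabeled competitor peptide control wells for full effect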
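Material: tagged CAL PDZ domain; buffer or medium: 25 mM sodium phosphate pH 7.4, 150 mM NaCl, TCEP, IgG, Thesit; compound dosing: single point, 20 µM; schedule: 1 h incubation at room temperature before polarization reading; measured by: FP readout, S and P plane fluorescence; read-out basis: percent inhibition from loss of millipolarization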
ERp5 block: inhibitors of human ERp5; ERp5 insulin aggregation, absorbance 650 nm, 90 min; inhibition, % at 9.99 µM; hit rate 0.05% among 350,000; AID 651711;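 active = mean replicate inhibition above about 25%, with every replicate also reaching it, limit read from the data, passing the limit was not always enough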
Rin1-Abl PPI inh: inhibitors of human Rin1-Abl protein interaction | AID 588664 | TR-FRET Rin1/Abl binding, biochemical | P00519+Q13671 | hit rate 0.4% among 360,000 | inhibition, % at 7.35 µM; in the data active = inhibition above about 5%, passing the limit was not always enough
Target sequence (P00519 whole entry, looked up): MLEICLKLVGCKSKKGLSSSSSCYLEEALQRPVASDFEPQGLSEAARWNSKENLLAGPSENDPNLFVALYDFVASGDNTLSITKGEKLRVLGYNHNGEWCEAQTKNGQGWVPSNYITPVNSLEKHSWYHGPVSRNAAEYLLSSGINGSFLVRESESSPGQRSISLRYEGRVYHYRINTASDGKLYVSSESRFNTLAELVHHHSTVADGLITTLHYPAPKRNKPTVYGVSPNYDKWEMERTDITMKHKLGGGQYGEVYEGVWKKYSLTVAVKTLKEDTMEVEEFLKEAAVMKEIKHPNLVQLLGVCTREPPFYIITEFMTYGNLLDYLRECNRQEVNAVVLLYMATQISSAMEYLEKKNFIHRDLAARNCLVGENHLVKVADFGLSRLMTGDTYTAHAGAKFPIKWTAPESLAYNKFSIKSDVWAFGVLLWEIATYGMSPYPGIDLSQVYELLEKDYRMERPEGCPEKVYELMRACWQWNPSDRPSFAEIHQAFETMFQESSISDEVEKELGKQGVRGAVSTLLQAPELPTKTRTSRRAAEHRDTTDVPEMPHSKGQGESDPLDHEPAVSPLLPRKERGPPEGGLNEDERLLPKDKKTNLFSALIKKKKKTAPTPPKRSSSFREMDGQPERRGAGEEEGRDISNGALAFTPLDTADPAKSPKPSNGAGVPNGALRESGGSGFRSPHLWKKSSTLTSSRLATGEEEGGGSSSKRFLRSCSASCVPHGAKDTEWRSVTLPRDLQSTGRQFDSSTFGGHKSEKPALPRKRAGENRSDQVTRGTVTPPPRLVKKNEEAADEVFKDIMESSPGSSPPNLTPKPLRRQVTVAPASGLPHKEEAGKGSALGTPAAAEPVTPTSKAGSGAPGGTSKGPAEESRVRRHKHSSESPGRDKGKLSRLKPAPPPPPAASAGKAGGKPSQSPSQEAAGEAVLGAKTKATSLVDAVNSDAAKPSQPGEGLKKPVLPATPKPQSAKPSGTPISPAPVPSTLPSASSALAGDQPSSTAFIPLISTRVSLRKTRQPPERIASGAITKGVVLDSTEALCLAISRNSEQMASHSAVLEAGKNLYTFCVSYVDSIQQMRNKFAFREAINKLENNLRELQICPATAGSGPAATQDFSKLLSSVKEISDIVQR
Target sequence (Q13671 whole entry, looked up): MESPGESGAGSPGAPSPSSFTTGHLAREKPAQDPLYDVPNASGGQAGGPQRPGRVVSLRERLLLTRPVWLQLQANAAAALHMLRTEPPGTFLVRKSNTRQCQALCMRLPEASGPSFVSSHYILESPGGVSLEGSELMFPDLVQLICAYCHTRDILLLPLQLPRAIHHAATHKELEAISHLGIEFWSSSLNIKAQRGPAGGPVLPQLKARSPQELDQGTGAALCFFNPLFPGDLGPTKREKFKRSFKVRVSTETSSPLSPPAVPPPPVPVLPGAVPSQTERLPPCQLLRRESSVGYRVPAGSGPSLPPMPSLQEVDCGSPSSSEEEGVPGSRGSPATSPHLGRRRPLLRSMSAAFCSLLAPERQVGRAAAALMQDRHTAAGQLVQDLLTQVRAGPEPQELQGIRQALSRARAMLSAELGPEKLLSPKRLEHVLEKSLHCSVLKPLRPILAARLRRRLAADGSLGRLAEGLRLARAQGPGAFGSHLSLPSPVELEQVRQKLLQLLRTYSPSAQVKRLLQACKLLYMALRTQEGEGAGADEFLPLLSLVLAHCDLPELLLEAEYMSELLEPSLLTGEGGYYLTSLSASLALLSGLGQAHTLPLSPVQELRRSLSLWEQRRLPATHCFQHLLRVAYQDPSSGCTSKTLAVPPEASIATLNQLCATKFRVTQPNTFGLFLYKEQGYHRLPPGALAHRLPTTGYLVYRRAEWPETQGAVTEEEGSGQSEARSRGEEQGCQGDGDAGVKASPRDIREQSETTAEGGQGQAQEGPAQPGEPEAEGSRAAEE
CAL PDZ FP-2: inhibitors of human CAL PDZ peptide binding. Q9HD26. purified CAL PDZ, TMR-peptide fluorescence polarization, 1 h. hit rate 0.92% among 300,000. inhibition, % at 24.9 µM;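 active = mean inhibition of at least 30% with at least half of replicates also reaching 30%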;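 also: 0% = DMSO neutral control and 100% = excess unlabeled competitor peptide PRC23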
* = called active by the depositor; ? = inconclusive; . = no result shown.

SMILES	ERAP1 HTS inh	PDI inh	CAL PDZ FP-1	ERp5 block	Rin1-Abl PPI inh	CAL PDZ FP-2
Cc1c(NC2(C#N)CCCC2)c(=O)n(-c2ccccc2)n1C	.	-26	-1	.	3	78*
Cc1cc(C(=O)NNC(=O)c2ccc(S(=O)(=O)N(C)C)cc2)c(C)o1	13	0	-1	-6	2	-2
C[C@H](O)C#Cc1ccc([C@H]2[C@@H](CO)N3CCCCN(CC4CC4)C[C@H]23)cc1	1	.	.	-1	.	.
O=C(O)c1ccc(CNC(=O)c2ccccc2NC(=O)c2cccc([N+](=O)[O-])c2)cc1	-29	0	0	-4	-1	16
COc1ccc(C)cc1-n1c(SCC(=O)NC2CC2)nc2ccccc2c1=O	-6	3	-1	3	0	6
COc1ccccc1/C=C/C(=O)NNC(=O)c1cccs1	.	-3	-1	-3	0	71*
O=C(Cc1cccc(NC(=O)C2CCN(C(=O)C3CCC3)CC2)c1)Nc1cccc(C(=O)N2CCCC2)c1	0	1	0	-5	1	-2
O=C(O)C1CCCN1c1nc(-c2ccc(Cl)c(Cl)c2)cc(C(F)(F)F)n1 (centres undefined)	-8	-5	-2	-4	0	91*
C[C@@H]1CN([C@H](C)CO)C(=O)c2cccc(NS(=O)(=O)c3ccc(Cl)cc3)c2O[C@@H]1CN(C)Cc1ccc(C(F)(F)F)cc1	0	.	.	28*	.	.
N#Cc1ccsc1NC(=O)CN1CCN(c2ccccc2)CC1	-3	-3	0	-1	-3	0
COc1ccc(CNc2ccc(-c3ccc(OC)cc3)nn2)cc1	.	2	1	.	-1	1
Cc1cc(C)n(Cc2ccc(C(=O)O)cc2)n1	-2	1	-2	3	2	-3
Cc1c2c(n3c(nc4ccccc43)c1C#N)N(CCCN(C)C)CC2	71*	2	-1	-1	-4	2
Cc1ccc(NS(=O)(=O)c2cccc(C(=O)NC3CCN(Cc4ccccc4)CC3)c2)cc1	-3	-1	-1	20	1	89*
O=S(=O)(c1ccccc1F)N1CC[C@@H]2[C@H]1c1cc(-c3ccccc3F)ccc1N[C@@H]2CO	-3	.	.	-4	.	.
CCCN(CC(=O)Nc1ccccc1OC)C(=O)c1ccccn1	-1	2	0	-1	5	74*
O=S(=O)(NCC[C@H]1CC[C@@H](NS(=O)(=O)c2ccccc2Cl)[C@@H](CO)O1)c1ccc(F)cc1	2	.	.	2	.	.
CCOC(=O)c1ccc(-n2c(C)nc3c(cnn3-c3ccccc3Cl)c2=O)cc1	.	3	1	.	-3	78*
COC(=O)C[C@H]1CC[C@@H]2[C@H](COc3ccc(NC(=O)Nc4ccc(C#N)cc4)cc3C(=O)N2C)O1	0	.	.	0	.	.
COc1cc(S(=O)(=O)Nc2cccc3cn[nH]c23)c(OC)cc1Cl	4	2	-1	-3	3	95*
N#Cc1ccc(NC(=O)Cn2c3[n+](c4ccc(C(F)(F)F)cc42)CCCCC3)cc1	64*	3	-3	4	1	-3
O=C(NCCC(=O)N1CCCC1)c1ccccc1Cl	-6	-7	0	1	1	39*
O=S(=O)(NCc1ccc(Cl)cc1Cl)c1ccc(N2CCOCC2)nc1	.	8	-1	0	0	36*
CC(C)(C)NC(=O)CCSc1nnc(-c2ccco2)o1	-5	2	16	3	0	111*
O=C(NCc1ccc(F)cc1)c1c2c(nc3ccccc13)CCN(Cc1ccccc1)C2	.	-3	-2	.	-3	57*
SMILES	ERAP1 HTS inh	PDI inh	CAL PDZ FP-1	ERp5 block	Rin1-Abl PPI inh	CAL PDZ FP-2
COc1ccc(CN(C)C[C@@H]2OCCCC[C@H](C)Oc3ccc(NC(=O)Nc4ccc(C(F)(F)F)cc4)cc3C(=O)N([C@H](C)CO)C[C@@H]2C)cc1	-3	.	.	1	.	.
CCCCNC(=O)C1(C)CCCCN1Cc1ccc2ccccc2c1 (centres undefined)	4	-7	.	5	-3	.
COC(=O)C[C@H]1CC[C@H]2[C@@H](COc3ccc(NC(=O)c4cccc(OC)c4)cc3C(=O)N2C)O1	4	.	.	4	.	.
CC(=O)c1ccc(OCc2cc(C(=O)N3CC4C[C@@H]5CC3C[C@H](C4)C5)no2)cc1	1	1	-1	2	-2	70*
COc1ccc(-n2nnnc2/C=C/Nc2cc(C(F)(F)F)ccc2OC)cc1	-1	4	0	6	-2	105*
C[C@H]1CN([C@@H](C)CO)C(=O)c2cc(/C=C/c3ccccc3)cnc2O[C@@H]1CN(C)S(=O)(=O)c1cccs1	0	.	.	8	.	.
C[C@H](CO)N1C[C@H](C)[C@@H](CN(C)S(=O)(=O)c2cccs2)OCCCC[C@H](C)Oc2ccc(NC(=O)C3CCCCC3)cc2C1=O	0	.	.	7	.	.
Cc1cccc(-c2cc(N3CCCN(C)CC3)n3nccc3n2)c1	1	-2	.	7	-2	.
CC(C)CC#Cc1cnc2c(c1)C(=O)N([C@@H](C)CO)C[C@H](C)[C@@H](CN(C)C(=O)Nc1cc(F)ccc1F)O2	-1	.	.	-2	.	.
CC1CCC(NC(=O)CCN2C(=O)C3CC=CCC3C2=O)CC1 (centres undefined)	-2	9	0	0	-1	67*
COc1ccc(S(=O)(=O)N2CCCCC2)cc1NC(=O)C1CC1	4	-4	-1	5	0	32*
CCC(=O)Nc1ccc2c(c1)C(=O)N(C)[C@@H]1CC[C@H](CC(=O)NCC3CCCCC3)O[C@H]1CO2	2	.	.	4	.	.
CC(C)COc1ccc(C(=O)Nc2ccc(N3CCOCC3)cc2N2CCOCC2)cc1	-2	1	0	4	-3	-2
CCOc1ccccc1CNCCO	.	16	-2	.	2	2
CCCCCCCCCCCCCCCCn1cc[n+](C)c1	79*	?	-3	14	-3	-3
OCC1OC(n2cnc3c(NCCc4ccccc4)ncnc32)C(O)C1O (centres undefined)	-4	1	0	5	1	-2
CC=Cc1ccc2n(c1=O)C[C@H]1[C@H](CO)[C@@H](C(=O)NCC(F)(F)F)[C@@H]2N1C(=O)C1CCCCC1 (mixture of isomers)	-2	.	.	-8	.	.
CCc1ccccc1N(CC(=O)NCCc1ccccc1)C(=O)CCC(=O)Nc1ccccn1	-8	-3	0	0	-1	65*
